Assays:
Rattus norvegicus [1] = assay: Evaluated for the distribution of radioactivity in tissues of female Fischer rats blood after 30 minutes intravenous administration; dose/g, range 0.10-0.13; format: ADME, organism-based; conditions: in vivo, 0.5 h
Rattus norvegicus [2] = assay: Evaluated for the distribution of radioactivity in tissues of female Fischer rats kidneys after 60 minutes intravenous administration; dose/g, range 5.67-8.41; format: ADME, organism-based, Kidney; conditions: in vivo, 1 h
Rattus norvegicus [3] = assay: Evaluated for the distribution of radioactivity in tissues of female Fischer rats kidneys after 30 minutes intravenous administration; dose/g, range 8.28-10.72; format: ADME, organism-based, Kidney; conditions: in vivo, 0.5 h
Rattus norvegicus [4] = assay: Evaluated for the distribution of radioactivity in tissues of female Fischer rats thyroid after 5 minutes intravenous administration; dose/g, range 26-49; format: ADME, organism-based, Thyroid gland; conditions: in vivo
Rattus norvegicus [5] = assay: Evaluated for the distribution of radioactivity in tissues of female Fischer rats lungs after 60 minutes intravenous administration; dose/g, range 1.07-1.26; format: ADME, organism-based, Lung; conditions: in vivo, 1 h
Method in brief: (§1)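 Female Fischer 344 rats (10-12 weeks, 170-200 g), fed ad libitum, got a single iv tail-vein injection under ether anaesthesia of the 125I-labelled cation (2.85-8.38 μCi). The tracer was dissolved in Me2SO, diluted with saline to 1% Me2SO and filtered. At the set times rats were killed by cervical fracture and blood taken by cardiac puncture. Organs were rinsed, blotted, weighed and gamma-counted against injectate standards. Results are %dose/g, mean and range, n=5. Thyroid weight was taken as 7.5 mg/100 g body weight.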

Rattus norvegicus [6] = assay: Evaluated for the distribution of radioactivity in tissues of female Fischer rats blood after 5 minutes intravenous administration; dose/g, range 0.27-0.33; format: ADME, organism-based; conditions: in vivo
Rattus norvegicus [7] = assay: Evaluated for the distribution of radioactivity in tissues of female Fischer rats thyroid after 30 minutes intravenous administration; dose/g, range 26-40; format: ADME, organism-based, Thyroid gland; conditions: in vivo, 0.5 h
Rattus norvegicus [8] = assay: Evaluated for the distribution of radioactivity in tissues of female Fischer rats lungs after 30 minutes intravenous administration; dose/g, range 0.91-1.74; format: ADME, organism-based, Lung; conditions: in vivo, 0.5 h
Rattus norvegicus [9] = assay: Evaluated for the distribution of radioactivity in tissues of female Fischer rats liver after 60 minutes intravenous administration; dose/g, range 0.44-0.54; format: ADME, organism-based; conditions: in vivo, 1 h; method in brief: as §1
Rattus norvegicus [10] = assay: Evaluated for the distribution of radioactivity in tissues of female Fischer rats heart after 30 minutes intravenous administration; dose/g, range 3.17-4.70; format: ADME, organism-based; conditions: in vivo, 0.5 h
Rattus norvegicus [11] = assay: Evaluated for the distribution of radioactivity in tissues of female Fischer rats blood after 60 minutes intravenous administration; dose/g, range 0.12-0.14; format: ADME, organism-based; conditions: in vivo, 1 h
Rattus norvegicus [12] = assay: Evaluated for the distribution of radioactivity in tissues of female Fischer rats lungs after 5 minutes intravenous administration; dose/g, range 1.41-2.17; format: ADME, organism-based, Lung; conditions: in vivo
Rattus norvegicus [13] = assay: Evaluated for the distribution of radioactivity in tissues of female Fischer rats thyroid after 60 minutes intravenous administration; dose/g, range 26-42; format: ADME, organism-based, Thyroid gland; conditions: in vivo, 1 h; method in brief: as §1
Rattus norvegicus [14] = assay: Evaluated for the distribution of radioactivity in tissues of female Fischer rats heart after 60 minutes intravenous administration; dose/g, range 3.51-5.44; format: ADME, organism-based; conditions: in vivo, 1 h
Rattus norvegicus [15] = assay: Evaluated for the distribution of radioactivity in tissues of female Fischer rats liver after 5 minutes intravenous administration; dose/g, range 1.04-2.56; format: ADME, organism-based; conditions: in vivo
Rattus norvegicus [16] = assay: Evaluated for the distribution of radioactivity in tissues of female Fischer rats kidneys after 5 minutes intravenous administration; dose/g, range 1.04-2.56; format: ADME, organism-based, Kidney; conditions: in vivo
Rattus norvegicus [17] = assay: Evaluated for the distribution of radioactivity in tissues of female Fischer rats liver after 30 minutes intravenous administration; dose/g, range 0.55-0.71; format: ADME, organism-based; conditions: in vivo, 0.5 h
Rattus norvegicus [18] = assay: Evaluated for the distribution of radioactivity in tissues of female Fischer rats heart after 5 minutes intravenous administration; dose/g, range 3.80-5.74; format: ADME, organism-based; conditions: in vivo
Rattus norvegicus [19] = assay: Evaluated for the distribution of radioactivity in tissues of female Fischer rats kidneys after 30 minutes intravenous administration; dose/g, range 10.5-14.4; format: ADME, organism-based, Kidney; conditions: in vivo, 0.5 h
Rattus norvegicus [20] = assay: Evaluated for the distribution of radioactivity in tissues of female Fischer rats liver after 30 minutes intravenous administration; dose/g, range 0.57-0.72; format: ADME, organism-based; conditions: in vivo, 0.5 h
Rattus norvegicus [21] = assay: Evaluated for the distribution of radioactivity in tissues of female Fischer rats heart after 5 minutes intravenous administration; dose/g, range 2.78-3.62; format: ADME, organism-based; conditions: in vivo
Rattus norvegicus [22] = assay: Evaluated for the distribution of radioactivity in tissues of female Fischer rats lungs after 30 minutes intravenous administration; dose/g, range 0.99-1.23; format: ADME, organism-based, Lung; conditions: in vivo, 0.5 h
Rattus norvegicus [23] = assay: Evaluated for the distribution of radioactivity in tissues of female Fischer rats blood after 30 minutes intravenous administration; dose/g, range 0.22-0.32; format: ADME, organism-based; conditions: in vivo, 0.5 h
Rattus norvegicus [24] = assay: Evaluated for the distribution of radioactivity in tissues of female Fischer rats liver after 5 minutes intravenous administration; dose/g, range 1.26-2.45; format: ADME, organism-based; conditions: in vivo
Rattus norvegicus [25] = assay: Evaluated for the distribution of radioactivity in tissues of female Fischer rats lungs after 5 minutes intravenous administration; dose/g, range 0.95-1.49; format: ADME, organism-based, Lung; conditions: in vivo
Rattus norvegicus [26] = assay: Evaluated for the distribution of radioactivity in tissues of female Fischer rats kidneys after 60 minutes intravenous administration; dose/g, range 4.59-8.81; format: ADME, organism-based, Kidney; conditions: in vivo, 1 h
Rattus norvegicus [27] = assay: Evaluated for the distribution of radioactivity in tissues of female Fischer rats lungs after 60 minutes intravenous administration; dose/g, range 0.83-2.11; format: ADME, organism-based, Lung; conditions: in vivo, 1 h
Rattus norvegicus [28] = assay: Evaluated for the distribution of radioactivity in tissues of female Fischer rats heart after 60 minutes intravenous administration; dose/g, range 3-3.70; format: ADME, organism-based; conditions: in vivo, 1 h
Rattus norvegicus [29] = assay: Evaluated for the distribution of radioactivity in tissues of female Fischer rats liver after 60 minutes intravenous administration; dose/g, range 0.24-0.30; format: ADME, organism-based; conditions: in vivo, 1 h
Rattus norvegicus [30] = assay: Evaluated for the distribution of radioactivity in tissues of female Fischer rats blood after 5 minutes intravenous administration; dose/g, range 0.25-0.34; format: ADME, organism-based; conditions: in vivo
Rattus norvegicus [31] = assay: Evaluated for the distribution of radioactivity in tissues of female Fischer rats blood after 60 minutes intravenous administration; dose/g, range 0.15-0.23; format: ADME, organism-based; conditions: in vivo, 1 h
Rattus norvegicus [32] = assay: Evaluated for the distribution of radioactivity in tissues of female Fischer rats kidneys after 5 minutes intravenous administration; dose/g, range 10.7-16.9; format: ADME, organism-based, Kidney; conditions: in vivo
Rattus norvegicus [33] = assay: Evaluated for the distribution of radioactivity in tissues of female Fischer rats heart after 30 minutes intravenous administration; dose/g, range 2.67-4.31; format: ADME, organism-based; conditions: in vivo, 0.5 h
Rattus norvegicus [34] = assay: Evaluated for the distribution of radioactivity in tissues of female Fischer rats thyroid after 30 minutes intravenous administration; dose/g, range 32-42; format: ADME, organism-based, Thyroid gland; conditions: in vivo, 0.5 h
Rattus norvegicus [35] = assay: Evaluated for the distribution of radioactivity in tissues of female Fischer rats thyroid after 60 minutes intravenous administration; dose/g, range 30-53; format: ADME, organism-based, Thyroid gland; conditions: in vivo, 1 h
Rattus norvegicus [36] = assay: Evaluated for the distribution of radioactivity in tissues of female Fischer rats thyroid after 5 minutes intravenous administration; dose/g, range 22-25; format: ADME, organism-based, Thyroid gland; conditions: in vivo

I/C=C/CCC[P+](c1ccccc1)(c1ccccc1)c1ccccc1.[I-]
Distribution (Rattus norvegicus [1]): 0.12% | Distribution (Rattus norvegicus [2]): 6.8% | Distribution (Rattus norvegicus [3]): 9.36% | Distribution (Rattus norvegicus [4]): 37% | Distribution (Rattus norvegicus [5]): 1.18% | Distribution (Rattus norvegicus [6]): 0.29% | Distribution (Rattus norvegicus [7]): 31% | Distribution (Rattus norvegicus [8]): 1.28% | Distribution (Rattus norvegicus [9]): 0.49% | Distribution (Rattus norvegicus [10]): 3.99% | Distribution (Rattus norvegicus [11]): 0.14% | Distribution (Rattus norvegicus [12]): 1.72% | Distribution (Rattus norvegicus [13]): 33% | Distribution (Rattus norvegicus [14]): 4.19% | Distribution (Rattus norvegicus [15]): 1.48% | Distribution (Rattus norvegicus [16]): 1.48% | Distribution (Rattus norvegicus [17]): 0.62% | Distribution (Rattus norvegicus [18]): 4.4%

I/C=C/CCC[As+](c1ccccc1)(c1ccccc1)c1ccccc1.[I-]
Distribution (Rattus norvegicus [19]): 12.01% | Distribution (Rattus norvegicus [20]): 0.64% | Distribution (Rattus norvegicus [21]): 3.22% | Distribution (Rattus norvegicus [22]): 1.09% | Distribution (Rattus norvegicus [23]): 0.26% | Distribution (Rattus norvegicus [24]): 1.78% | Distribution (Rattus norvegicus [25]): 1.24% | Distribution (Rattus norvegicus [26]): 6.92% | Distribution (Rattus norvegicus [27]): 1.31% | Distribution (Rattus norvegicus [28]): 3.37% | Distribution (Rattus norvegicus [29]): 0.27% | Distribution (Rattus norvegicus [30]): 0.31% | Distribution (Rattus norvegicus [31]): 0.19% | Distribution (Rattus norvegicus [32]): 13.14% | Distribution (Rattus norvegicus [33]): 3.17% | Distribution (Rattus norvegicus [34]): 37% | Distribution (Rattus norvegicus [35]): 43% | Distribution (Rattus norvegicus [36]): 23%

— ChEMBL document CHEMBL1122900, “Effects of alkyl and aryl substitution on the myocardial specificity of radioiodinated phosphonium, arsonium, and ammonium cations” (J Med Chem, 1985)
